In the library only some 3.1% were active in any assay of this set; here they are far more common.
OX1R antag-1 – antagonists of human orexin 1 receptor (OX1R) | Orexin/Hypocretin receptor type 1 (Homo sapiens), O43613 | OX1R-expressing cells, FRET antagonist read-out | inhibition, % at 6.6 µM | 330,000 compounds, 1.8% hits | AID 485270, 2010; in the data active = inhibition mostly above about 38%, no sharp cut-off; inactive = mostly below about 40%;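 also: 0% = agonist challenge alone and 100% = reference antagonist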
Target sequence (O43613 whole entry, looked up): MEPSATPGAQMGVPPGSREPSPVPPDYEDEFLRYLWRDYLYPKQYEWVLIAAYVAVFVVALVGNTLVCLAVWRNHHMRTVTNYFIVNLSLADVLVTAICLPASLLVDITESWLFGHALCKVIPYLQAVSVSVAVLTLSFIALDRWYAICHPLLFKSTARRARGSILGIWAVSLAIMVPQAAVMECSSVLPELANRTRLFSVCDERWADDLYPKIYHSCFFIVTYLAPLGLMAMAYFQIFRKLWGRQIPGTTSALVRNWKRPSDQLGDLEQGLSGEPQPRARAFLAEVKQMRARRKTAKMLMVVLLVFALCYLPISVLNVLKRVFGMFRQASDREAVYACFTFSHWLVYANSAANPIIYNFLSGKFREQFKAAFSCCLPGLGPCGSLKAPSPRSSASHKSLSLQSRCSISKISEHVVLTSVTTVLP
GPR7 antag – GPR7 receptor antagonists, primary screen, cell-based, fluorescence, single concentration | GPR7-expressing cells, fluorescence antagonist assay | inhibition, % at 4.4 µM | 290,000 compounds, 1.1% hits | AID 1861, 2009; in the data active = inhibition above about 16%, passing the limit was not always enough;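 also: cells stimulated with the agonist NPW; 0% = agonist with vehicle and 100% = vehicle without agonist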
CHO parental Ca – ATP-evoked calcium signal inhibitors, parental CHO, primary screen, counter-screen for OX1R antagonist project, cell-based, fluorescence, Fluo-8 calcium dye | parental CHO-K1, ATP-induced calcium, Fluo-8 fluorescence | inhibition, % at 5.6 µM | 330,000 compounds, 0.63% hits;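 active = inhibition above that plate's mean sample inhibition plus 3 SD, cut at about 26% in these data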;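 also: 0% = ATP-challenged DMSO wells and 100% = DMSO wells without ATP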
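Test system: untransfected parental CHO cell line; also added: ATP stimulus; dosing: 5.6 µM, single dose; signal: calcium-sensitive Fluo-8 fluorescence; measure: percent inhibition of ATP-evoked calcium rise, normalized to controls; benchmarks: low control ATP plus DMSO, high control DMSO only; replication: one well per compound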
OX1R antag-2 – OX1R (HCRTR1) antagonists, primary screen, fluorescence, CHO/OX1R cells, Fluo-8 calcium, orexin A. Orexin/Hypocretin receptor type 1 (Homo sapiens), O43613. Fluo-8 calcium fluorescence. inhibition, % at 5 µM. 330,000 compounds, 0.43% hits;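 active = inhibition above its plate's threshold, mean inhibition of all tested compounds on the plate plus 3 SD, cut at about 37% in these data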;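 also: 0% = orexin A challenge wells and 100% = SB-334867-A antagonist wells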
GalR3 antagonist – GalR3 antagonists in HEK293 cells, primary screen, cell-based, fluorescence readout | Galanin receptor type 3 (Homo sapiens), O60755 | HEK293 GalR3-CNG cAMP membrane potential fluorescence; galR3 body fused to GalR1 C-terminus | inhibition, % at 3 µM | 360,000 compounds, 0.44% hits | AID 651719, 2012;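 active = inhibition above the screen-wide average plus 3 SD, cut at about 13% in these data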;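 also: forskolin and galanin both at EC90 stimulate the cells; cAMP rise reported by CNG channel membrane potential dye signal; 0% = forskolin plus galanin with DMSO and 100% = forskolin alone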
Target sequence (O60755 1-299 limits assumed): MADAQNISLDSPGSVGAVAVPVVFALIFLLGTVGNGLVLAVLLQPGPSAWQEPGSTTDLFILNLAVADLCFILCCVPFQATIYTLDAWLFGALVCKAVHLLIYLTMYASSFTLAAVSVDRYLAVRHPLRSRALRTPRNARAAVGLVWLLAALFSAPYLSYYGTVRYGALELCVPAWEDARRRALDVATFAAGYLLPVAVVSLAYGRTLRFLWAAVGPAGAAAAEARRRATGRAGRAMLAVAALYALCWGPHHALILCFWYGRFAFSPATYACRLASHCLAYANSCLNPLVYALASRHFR
Starred values were filed as active, the others as inactive; nt = no result given.

SMILES | OX1R antag-1 | GPR7 antag | CHO parental Ca | OX1R antag-2 | GalR3 antagonist
Cc1ccc(NS(=O)(=O)c2ccc(C3CCCCC3)cc2)cc1 | 11.3 | -11.1 | 42.1* | 56.3* | -1.2
C[C@@H]1CN([C@@H](C)CO)C(=O)c2cc(Br)cnc2O[C@@H]1CN(C)C(=O)c1ccc(F)cc1 | nt | nt | nt | nt | -3.8
CNS(=O)(=O)c1cccc(C(=O)OCC(=O)/C=C2/N(C)c3ccccc3C2(C)C)c1 | 10.2 | -6.6 | 30.1 | 11.8 | -6.9
COc1cccc2cc(C(=O)OCC(=O)N3CC(C)OC(C)C3)c(=O)oc12 (stereo not given) | 53.2* | nt | -10.6 | 1.3 | -4.3
CC(=O)N1CCN(c2ccc([N+](=O)[O-])c(NCc3cccnc3)c2)CC1 | 42.2* | -13.1 | -11.9 | -12.2 | 4.8
O=[N+]([O-])c1ccc(S(=O)(=O)N2CCN(Cc3c[nH]c4ccccc34)CC2)cc1 | 48.6* | 7.5 | -5.0 | -25.5 | -1.1
O=C(CSc1ccc(Br)cc1)NC1CCS(=O)(=O)C1 (stereo not given) | 13.4 | nt | -6.2 | -15.5 | 0.2
N#C/C(=N/Nc1ccc(OC(F)(F)F)cc1)C(N)=S | 53.9* | 8.2 | 20.4 | 40.5* | -5.1
COc1ccc(CN(C(=O)CSc2nnc(-c3c[nH]c4ccccc34)o2)c2ccc(F)cc2)cc1OC | 81.5* | 5.6 | 34.8* | 34.0 | -4.8
COc1ccc(Nc2nc3ccccc3nc2NS(=O)(=O)c2cccs2)c(OC)c1 | 14.4 | -12.6 | -15.7 | 2.6 | -3.7
Nc1ccc(-c2nc3nc(N)nc(N)c3nc2-c2ccc(N)cc2)cc1 | 39.7* | -9.8 | -1.6 | -8.3 | -8.8
CCOC(=O)c1ccc(NC(=S)Nc2ccc3[nH]c(=O)[nH]c3c2)cc1 | 6.7 | -4.8 | 3.0 | -7.2 | 4.0
CC(=O)N(C)c1ccc(N=NC2C(=O)N(C(N)=S)N=C2C)cc1 (stereo not given) | 62.3* | -11.8 | -5.2 | -3.1 | -2.3
COc1cccc(C(=O)Nc2ccc3nc(N4CCN(c5ncccn5)CC4)cc(C)c3c2)c1OC | 58.6* | -22.2 | -2.7 | 0.6 | nt
O=C(N[C@H](C(=O)N1CCC[C@H]1C(=O)NC1CCCC1)C1CCCCC1)C1CC1 | nt | nt | nt | nt | -4.2
O=C(Nc1ncc([N+](=O)[O-])s1)c1ccccc1Br | 42.8* | -5.1 | 4.2 | -2.4 | -1.2
Cc1ccccc1NC(=O)C(=O)NCC1CCCN1S(=O)(=O)c1cccs1 (stereo not given) | 33.6* | nt | -14.9 | -7.1 | -0.3
Cc1ccc(C(CC(=O)O)NC(=O)CCNC(=O)c2ccco2)cc1 (stereo not given) | nt | nt | nt | nt | -3.0
COc1cc2c(cc1OC)CN(C(=O)/C=C/c1cccc([N+](=O)[O-])c1)CC2 | 16.5 | -1.1 | -7.1 | -12.7 | -9.8
COc1ccccc1NS(=O)(=O)c1cc([N+](=O)[O-])ccc1N/N=C/c1c(C)[nH]c2ccccc12 | 14.9 | 6.5 | 41.2* | 46.1* | -4.6
Cc1cc(C)c(OCC(=O)Nc2ccc3c(c2)OCO3)cc1C | 7.5 | 7.5 | 44.3* | -4.0 | -4.7
CCCCc1c(-c2ccccc2OC)ncn1Cc1ccc(Br)cc1 | nt | nt | nt | nt | -7.3
S=C(NCCCN1CCN(CCCNC(=S)NC2CCCCC2)CC1)NC1CCCCC1 | nt | nt | nt | nt | -6.3
O=C1CN(C(=O)COC(=O)c2ccc([N+](=O)[O-])s2)c2ccccc2N1 | 45.0* | nt | -11.0 | -12.7 | nt
C=CCCCCCCCCc1nc(SCC(=O)O)n[nH]1 | 7.1 | -11.9 | 7.3 | -6.7 | -4.4
SMILES | OX1R antag-1 | GPR7 antag | CHO parental Ca | OX1R antag-2 | GalR3 antagonist
COc1cc(C(=O)Nc2cccc(-c3nc4cc(C)ccc4o3)c2)cc(OC)c1OC | 42.3 | -11.5 | -16.2 | -15.8 | 1.8
CC(C)[C@H](NC(=O)c1ccccc1)C(=O)N1CCC[C@H]1C(=O)NCc1ccccc1 | nt | nt | nt | nt | -7.6
Cc1cc(C)cc(NC(=O)C2CCCN(S(=O)(=O)c3c(C)noc3C)C2)c1 (stereo not given) | 72.3* | -8.5 | -17.4 | 10.7 | -1.6
CCc1nc(CN(C)C(=O)C2CCC(=O)N(Cc3cccc(F)c3)C2)no1 (stereo not given) | 8.4 | -15.8 | -15.3 | -8.0 | 1.1
Fc1ccccc1/C=C/c1ccc2ccccc2n1 | 72.5* | -14.8 | -26.0 | -20.7 | -9.8
Cc1cccc(C(=O)O/N=C2/CC3CCC2(C)C3(C)C)c1 (stereo not given) | 12.6 | -7.2 | 30.7* | -36.6 | 5.2
COc1ccc(C(=O)C=Cc2ccc3c(c2)OCO3)cc1OC | nt | nt | nt | nt | -1.5
COc1ccc(OC)c2c1sc(=NC(=O)c1ccco1)n2C | 21.3 | -6.2 | -0.9 | -25.1 | nt
O=C(C[n+]1cc2ccccc2c2ccccc21)c1ccccc1 | 56.3* | 2.8 | -13.4 | -1.0 | -3.4
O=C(NC1CC1)C1CCN(c2ncnc3c2sc2cccc(F)c23)CC1 | 68.3* | 3.8 | -11.7 | -10.6 | 4.2
O=C(COC(=O)c1ccco1)Nc1ccc(N2CCOCC2)cc1 | nt | nt | nt | nt | -1.3
O=C1c2cccc3c(Cl)ccc(c23)C(=O)N1O | 52.3* | -4.5 | 26.9 | 53.2* | 0.2
Cc1cc(=O)oc2cc(O)cc(O)c12 | nt | nt | nt | nt | -0.7
CC(C)c1ccc(NC(=O)CSC(C)c2nc3ccccc3c(=O)[nH]2)cc1 (stereo not given) | 63.1* | -16.1 | -5.1 | 1.8 | -1.8
CC(Oc1ccc(Cl)cc1)C(=O)NCCN1C(=O)S/C(=C\c2cccnc2)C1=O (stereo not given) | 17.2 | -3.3 | -23.5 | -28.0 | -11.3
CCOC(=O)C1=C(CSc2nccn2C)NC(=O)NC1c1cc(C)ccc1C (stereo not given) | 14.7 | 1.4 | -11.8 | -23.6 | -5.5
COC(=O)C1=C(C)N(Cc2cccc(C(F)(F)F)c2)C(=NCC2CC2)NC1c1ccccc1 (stereo not given) | nt | nt | nt | nt | -7.2
Cc1ccc(C)c(C(=O)COC(=O)C(C)N2C(=O)C3C4CCC(C4)C3C2=O)c1 (stereo not given) | nt | -6.2 | nt | nt | -1.6
CCOC(=O)N1CCN(c2ncnc3c2[nH]c2ccc(F)cc23)CC1 | 67.7 | 10.4 | 47.0* | 52.4* | 1.3
COc1c(C)cc(C(=O)C2CCCN(C(=O)c3ccoc3)C2)cc1C (stereo not given) | 50.8* | -10.2 | -14.6 | -13.3 | -2.7
Cc1cccc2[nH]c3c(N4CC=C(c5ccc(F)cc5)CC4)ncnc3c12 | 77.0* | -11.8 | 35.6* | 19.4 | -2.2
CCN1CCN(C(=O)c2cccc(OC3CCN(S(=O)(=O)N(C)C)CC3)c2)CC1 | 4.2 | -12.2 | -7.3 | -15.7 | -2.2
Fc1ccc2[nH]c3c(N4CCN(c5ccccc5)CC4)ncnc3c2c1 | 117.6* | 5.1 | 58.8* | 67.5* | -8.1
COCCNC(=O)C(=O)Nc1cc2c3c(c1)CCC(=O)N3CCC2 | 5.4 | 4.8 | 4.7 | -4.4 | -6.8
